# Reference: the M2OR odorant receptor database
# Experiments:
# Settings in all cases: stereoisomer not certain
# UniProt Q8VGX8 = molecular target: T1, UniProt Q8VGX8
# T1 sequence (whole entry): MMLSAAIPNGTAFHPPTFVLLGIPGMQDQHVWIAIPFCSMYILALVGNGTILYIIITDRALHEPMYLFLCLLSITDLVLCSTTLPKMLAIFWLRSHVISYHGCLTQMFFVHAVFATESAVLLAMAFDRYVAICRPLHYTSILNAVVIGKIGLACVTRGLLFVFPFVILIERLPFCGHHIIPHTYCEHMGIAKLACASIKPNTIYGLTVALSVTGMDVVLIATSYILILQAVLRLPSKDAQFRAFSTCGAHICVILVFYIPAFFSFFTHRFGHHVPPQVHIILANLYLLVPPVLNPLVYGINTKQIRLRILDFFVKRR
# How it was run: (§1)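 Assay methods differ from source to source, frequently being transient luciferase assays in mammalian cell lines. For each receptor–molecule pair, the label responsive (active) applies when the original authors judged the measured signal statistically different from baseline, and non-responsive (inactive) applies otherwise.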
# UniProt Q8VGY6 = molecular target: T2, UniProt Q8VGY6
# T2 sequence (whole entry): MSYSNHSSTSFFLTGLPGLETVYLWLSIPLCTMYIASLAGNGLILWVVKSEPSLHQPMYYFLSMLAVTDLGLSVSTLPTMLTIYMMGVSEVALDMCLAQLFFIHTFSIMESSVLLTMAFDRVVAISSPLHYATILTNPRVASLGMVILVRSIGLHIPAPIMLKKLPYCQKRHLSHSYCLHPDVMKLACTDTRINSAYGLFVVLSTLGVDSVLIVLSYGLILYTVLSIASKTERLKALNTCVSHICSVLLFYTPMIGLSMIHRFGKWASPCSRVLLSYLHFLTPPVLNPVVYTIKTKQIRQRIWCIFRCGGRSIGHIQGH
# How it was run: as §1
# UniProt Q8VGZ2 = molecular target: T3, UniProt Q8VGZ2
# T3 sequence (whole entry): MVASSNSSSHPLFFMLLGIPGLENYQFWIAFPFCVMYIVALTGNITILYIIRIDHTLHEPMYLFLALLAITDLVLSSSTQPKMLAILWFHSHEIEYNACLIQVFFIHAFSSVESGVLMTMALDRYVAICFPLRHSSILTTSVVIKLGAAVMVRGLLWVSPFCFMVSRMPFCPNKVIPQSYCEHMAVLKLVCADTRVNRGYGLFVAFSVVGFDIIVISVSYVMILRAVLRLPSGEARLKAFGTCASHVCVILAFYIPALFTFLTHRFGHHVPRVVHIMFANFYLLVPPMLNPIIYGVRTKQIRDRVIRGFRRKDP
# How it was run: as §1
# UniProt Q8VGZ7 = molecular target: T4, UniProt Q8VGZ7
# T4 sequence (whole entry): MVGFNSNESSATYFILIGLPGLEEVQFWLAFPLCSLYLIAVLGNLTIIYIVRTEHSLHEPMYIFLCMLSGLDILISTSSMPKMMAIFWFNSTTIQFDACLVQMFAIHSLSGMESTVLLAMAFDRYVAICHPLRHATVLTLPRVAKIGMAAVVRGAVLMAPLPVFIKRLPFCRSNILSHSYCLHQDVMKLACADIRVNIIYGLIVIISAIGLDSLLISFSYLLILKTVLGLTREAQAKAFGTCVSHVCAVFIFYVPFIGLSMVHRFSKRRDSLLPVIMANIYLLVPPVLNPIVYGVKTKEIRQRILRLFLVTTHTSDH
# How it was run: as §1
# UniProt Q8VH10 = molecular target: T5, UniProt Q8VH10
# T5 sequence (whole entry): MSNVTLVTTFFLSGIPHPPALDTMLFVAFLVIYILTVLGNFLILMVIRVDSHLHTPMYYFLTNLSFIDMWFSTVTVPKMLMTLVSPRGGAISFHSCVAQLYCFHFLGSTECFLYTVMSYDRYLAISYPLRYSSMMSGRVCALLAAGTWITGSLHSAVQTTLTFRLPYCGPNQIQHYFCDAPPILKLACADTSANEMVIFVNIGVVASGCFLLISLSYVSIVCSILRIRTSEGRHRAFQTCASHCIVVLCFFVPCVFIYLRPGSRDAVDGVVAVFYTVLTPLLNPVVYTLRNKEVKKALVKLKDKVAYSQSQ
# How it was run: as §1
# UniProt Q8VH16 = molecular target: T6, UniProt Q8VH16
# T6 sequence (whole entry): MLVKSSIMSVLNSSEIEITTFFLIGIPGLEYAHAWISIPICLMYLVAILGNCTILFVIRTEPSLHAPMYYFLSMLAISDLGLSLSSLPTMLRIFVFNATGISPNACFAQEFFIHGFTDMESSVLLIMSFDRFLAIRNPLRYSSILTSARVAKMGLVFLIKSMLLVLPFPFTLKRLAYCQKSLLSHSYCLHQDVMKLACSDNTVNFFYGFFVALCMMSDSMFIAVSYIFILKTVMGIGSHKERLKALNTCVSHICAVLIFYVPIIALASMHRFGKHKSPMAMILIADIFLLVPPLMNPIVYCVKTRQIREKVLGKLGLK
# How it was run: as §1
# UniProt Q8VH20 = molecular target: T7, UniProt Q8VH20
# T7 sequence (whole entry): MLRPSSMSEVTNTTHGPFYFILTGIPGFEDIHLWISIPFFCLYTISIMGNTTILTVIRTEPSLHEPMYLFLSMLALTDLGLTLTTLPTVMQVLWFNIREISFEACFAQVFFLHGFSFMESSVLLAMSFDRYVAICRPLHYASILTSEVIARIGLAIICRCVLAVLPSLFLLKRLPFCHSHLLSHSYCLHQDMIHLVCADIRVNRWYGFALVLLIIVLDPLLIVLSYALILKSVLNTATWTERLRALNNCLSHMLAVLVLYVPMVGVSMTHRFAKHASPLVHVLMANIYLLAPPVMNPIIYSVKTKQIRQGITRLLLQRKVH
# How it was run: as §1
# UniProt Q8VH21 = molecular target: T8, UniProt Q8VH21
# T8 sequence (whole entry): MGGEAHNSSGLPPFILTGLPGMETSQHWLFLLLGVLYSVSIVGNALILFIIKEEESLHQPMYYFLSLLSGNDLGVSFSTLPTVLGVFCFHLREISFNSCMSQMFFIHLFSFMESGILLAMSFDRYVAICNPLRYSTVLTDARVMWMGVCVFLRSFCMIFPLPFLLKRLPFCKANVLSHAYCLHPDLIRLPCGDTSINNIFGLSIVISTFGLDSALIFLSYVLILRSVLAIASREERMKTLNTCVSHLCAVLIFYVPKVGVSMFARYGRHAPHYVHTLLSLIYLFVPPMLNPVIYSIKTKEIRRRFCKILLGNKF
# How it was run: as §1
# UniProt Q924H8 = molecular target: T9, UniProt Q924H8
# T9 sequence (whole entry): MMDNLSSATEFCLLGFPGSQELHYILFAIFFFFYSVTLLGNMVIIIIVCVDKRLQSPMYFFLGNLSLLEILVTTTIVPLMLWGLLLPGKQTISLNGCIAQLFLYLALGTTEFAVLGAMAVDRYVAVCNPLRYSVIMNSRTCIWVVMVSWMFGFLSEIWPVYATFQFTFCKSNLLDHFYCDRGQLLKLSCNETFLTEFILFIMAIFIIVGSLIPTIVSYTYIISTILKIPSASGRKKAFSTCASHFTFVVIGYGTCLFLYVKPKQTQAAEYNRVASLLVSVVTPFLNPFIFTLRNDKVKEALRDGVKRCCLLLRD
# How it was run: as §1
# UniProt Q9EPN9 = molecular target: T10, UniProt Q9EPN9
# T10 sequence (whole entry): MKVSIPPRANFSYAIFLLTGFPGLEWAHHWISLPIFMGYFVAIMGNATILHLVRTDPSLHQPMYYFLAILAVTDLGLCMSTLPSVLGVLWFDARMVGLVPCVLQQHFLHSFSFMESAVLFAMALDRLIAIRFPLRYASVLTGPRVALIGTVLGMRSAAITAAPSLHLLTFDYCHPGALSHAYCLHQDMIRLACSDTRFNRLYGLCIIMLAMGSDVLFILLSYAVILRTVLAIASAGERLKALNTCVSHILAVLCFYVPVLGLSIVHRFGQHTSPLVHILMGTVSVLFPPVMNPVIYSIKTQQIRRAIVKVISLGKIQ
# How it was run: as §1
# UniProt Q9R0K2 = molecular target: UniProt Q9R0K2
# How it was run: as §1
# UniProt Q9WU86 = molecular target: T11, UniProt Q9WU86
# T11 sequence (whole entry): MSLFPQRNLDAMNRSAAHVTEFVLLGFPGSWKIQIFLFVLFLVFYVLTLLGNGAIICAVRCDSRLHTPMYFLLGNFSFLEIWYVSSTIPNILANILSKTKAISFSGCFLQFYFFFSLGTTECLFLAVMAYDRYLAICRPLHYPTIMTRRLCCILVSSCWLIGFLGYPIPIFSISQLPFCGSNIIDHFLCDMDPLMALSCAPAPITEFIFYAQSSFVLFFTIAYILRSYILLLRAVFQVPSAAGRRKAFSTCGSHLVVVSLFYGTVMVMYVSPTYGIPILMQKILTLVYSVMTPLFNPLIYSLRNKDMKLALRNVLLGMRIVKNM
# How it was run: as §1
# UniProt Q99NH4 = molecular target: T12, UniProt Q99NH4
# T12 sequence (whole entry): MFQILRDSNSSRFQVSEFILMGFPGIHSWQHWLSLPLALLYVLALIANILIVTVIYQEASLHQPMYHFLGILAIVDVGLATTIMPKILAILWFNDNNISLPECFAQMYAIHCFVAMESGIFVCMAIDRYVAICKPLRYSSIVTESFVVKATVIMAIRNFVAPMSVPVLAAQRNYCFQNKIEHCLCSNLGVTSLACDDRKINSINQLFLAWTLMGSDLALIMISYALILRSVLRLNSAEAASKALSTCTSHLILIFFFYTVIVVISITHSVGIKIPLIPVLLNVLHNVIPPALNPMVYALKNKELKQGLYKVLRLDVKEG
# How it was run: as §1
# UniProt Q8VH18 = molecular target: T13, UniProt Q8VH18
# T13 sequence (whole entry): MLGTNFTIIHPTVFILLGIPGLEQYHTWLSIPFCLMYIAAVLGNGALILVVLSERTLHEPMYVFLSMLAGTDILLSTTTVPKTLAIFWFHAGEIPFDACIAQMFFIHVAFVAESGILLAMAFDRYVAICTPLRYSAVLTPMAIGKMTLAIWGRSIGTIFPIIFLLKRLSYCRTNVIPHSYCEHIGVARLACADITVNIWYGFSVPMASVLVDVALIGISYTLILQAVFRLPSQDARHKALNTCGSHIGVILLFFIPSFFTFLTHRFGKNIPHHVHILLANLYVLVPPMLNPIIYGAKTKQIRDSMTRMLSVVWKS
# How it was run: as §1
# UniProt Q924X8 = molecular target: T14, UniProt Q924X8
# T14 sequence (whole entry): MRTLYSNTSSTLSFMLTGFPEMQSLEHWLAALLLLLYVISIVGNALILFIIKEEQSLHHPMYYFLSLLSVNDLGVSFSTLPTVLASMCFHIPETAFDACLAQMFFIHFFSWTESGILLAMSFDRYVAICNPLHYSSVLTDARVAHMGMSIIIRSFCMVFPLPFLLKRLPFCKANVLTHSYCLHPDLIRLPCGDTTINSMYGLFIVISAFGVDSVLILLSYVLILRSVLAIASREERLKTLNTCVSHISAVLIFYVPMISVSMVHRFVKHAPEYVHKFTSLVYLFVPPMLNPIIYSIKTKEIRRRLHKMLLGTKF
# How it was run: as §1
# UniProt Q9WU94 = molecular target: T15, UniProt Q9WU94
# T15 sequence (whole entry): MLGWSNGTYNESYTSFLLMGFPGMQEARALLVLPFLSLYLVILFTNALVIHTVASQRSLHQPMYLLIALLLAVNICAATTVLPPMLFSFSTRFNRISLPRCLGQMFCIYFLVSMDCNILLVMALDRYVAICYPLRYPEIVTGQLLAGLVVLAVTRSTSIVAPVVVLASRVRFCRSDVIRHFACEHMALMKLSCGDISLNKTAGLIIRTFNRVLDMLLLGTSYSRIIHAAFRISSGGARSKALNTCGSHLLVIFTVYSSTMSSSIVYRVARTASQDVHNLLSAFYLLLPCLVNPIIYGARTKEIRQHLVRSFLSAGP
# How it was run: as §1
# UniProt Q9WVD7 = molecular target: T16, UniProt Q9WVD7
# T16 sequence (whole entry): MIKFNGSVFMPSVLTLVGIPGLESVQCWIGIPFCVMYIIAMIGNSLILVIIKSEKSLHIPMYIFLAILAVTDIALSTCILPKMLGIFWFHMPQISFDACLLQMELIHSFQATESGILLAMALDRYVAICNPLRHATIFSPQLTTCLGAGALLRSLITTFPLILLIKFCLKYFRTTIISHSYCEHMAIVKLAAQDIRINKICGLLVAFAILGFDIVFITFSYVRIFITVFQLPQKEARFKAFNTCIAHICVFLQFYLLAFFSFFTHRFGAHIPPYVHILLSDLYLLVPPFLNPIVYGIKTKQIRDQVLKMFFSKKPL
# How it was run: as §1
# Chain of UniProt Q9R0K2 (Q9R0K2 as listed by the source): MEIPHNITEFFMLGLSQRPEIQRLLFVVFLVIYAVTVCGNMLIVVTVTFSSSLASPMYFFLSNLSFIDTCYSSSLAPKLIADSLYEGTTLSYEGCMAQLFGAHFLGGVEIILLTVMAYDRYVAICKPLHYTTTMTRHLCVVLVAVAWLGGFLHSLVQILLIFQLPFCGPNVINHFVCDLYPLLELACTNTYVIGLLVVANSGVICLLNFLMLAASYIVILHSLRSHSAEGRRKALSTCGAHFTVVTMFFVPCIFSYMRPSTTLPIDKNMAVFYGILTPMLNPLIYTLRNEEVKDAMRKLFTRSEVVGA
SMILES,odorant receptor agonist call (UniProt Q8VGX8),odorant receptor agonist call (UniProt Q8VGY6),odorant receptor agonist call (UniProt Q8VGZ2),odorant receptor agonist call (UniProt Q8VGZ7),odorant receptor agonist call (UniProt Q8VH10),odorant receptor agonist call (UniProt Q8VH16),odorant receptor agonist call (UniProt Q8VH20),odorant receptor agonist call (UniProt Q8VH21),odorant receptor agonist call (UniProt Q924H8),odorant receptor agonist call (UniProt Q9EPN9),odorant receptor agonist call (UniProt Q9R0K2),odorant receptor agonist call (UniProt Q9WU86),odorant receptor agonist call (UniProt Q99NH4),odorant receptor agonist call (UniProt Q8VH18),odorant receptor agonist call (UniProt Q924X8),odorant receptor agonist call (UniProt Q9WU94),odorant receptor agonist call (UniProt Q9WVD7)
CC(=O)OCc1ccccc1,inactive,inactive,inactive,inactive,active,inactive,inactive,inactive,inactive,inactive,inactive,inactive,,,,,
CCCCCCOC(C)=O,inactive,inactive,inactive,inactive,inactive,inactive,inactive,inactive,inactive,inactive,inactive,inactive,,,,,
CCCCCC=O,inactive,inactive,inactive,inactive,inactive,inactive,inactive,inactive,inactive,inactive,inactive,inactive,inactive,,,,
C=CCOC(=O)CCCCCC,inactive,inactive,inactive,inactive,inactive,inactive,inactive,inactive,inactive,inactive,inactive,inactive,,,,,
CCCCCCCO,inactive,inactive,inactive,inactive,inactive,inactive,inactive,inactive,inactive,inactive,inactive,inactive,inactive,inactive,inactive,inactive,inactive
